MBD2 inh: inhibitors of human MBD2 binding to methylated oligonucleotide; actives 0.31% (n = 370,000); TR-FRET; Q9UBB5; inhibition, % at 4.4 µM; in the data active = inhibition above about 13%
Target sequence (Q9UBB5 whole entry, looked up): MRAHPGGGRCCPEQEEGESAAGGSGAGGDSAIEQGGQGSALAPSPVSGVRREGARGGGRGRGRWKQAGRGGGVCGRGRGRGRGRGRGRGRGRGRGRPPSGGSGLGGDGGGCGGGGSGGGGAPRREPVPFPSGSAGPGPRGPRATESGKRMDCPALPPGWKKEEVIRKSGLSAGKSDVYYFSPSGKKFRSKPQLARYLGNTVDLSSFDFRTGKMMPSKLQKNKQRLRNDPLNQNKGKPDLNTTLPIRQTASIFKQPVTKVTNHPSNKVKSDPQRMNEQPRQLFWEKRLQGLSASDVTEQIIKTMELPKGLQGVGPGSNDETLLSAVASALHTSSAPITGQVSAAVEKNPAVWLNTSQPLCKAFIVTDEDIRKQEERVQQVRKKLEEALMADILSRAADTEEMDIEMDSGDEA
ARFGAP1 inh: inhibitors of rat ARFGAP1; Q62848; Arfgap1-stimulated ARF1 GTP hydrolysis, GDP FP detection; inhibition, % at 16.5 µM; actives 0.26% (n = 360,000); AID 651572;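 active = inhibition above a per-plate limit, mean inhibition of low control wells plus 3 SD, cut at about 25% in these data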
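System: truncated rat Arfgap1 GAP domain / Medium: HEPES-based buffer, pH 7.5 / Also added: N-terminally truncated human ARF1-GTP substrate / Incubation: enzyme reaction 120 min at 25 °C after 20 min preincubation / Measured by: FP of antibody-bound GDP Alexa 633 tracer, ex 620/em 688 nm / Replicates: singlicate, each compound tested once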
TCR-CD3 inh: blocks the human TCR-CD3 interaction; inhibition, % at 9.4 µM; actives 0.37% (n = 360,000); TAMRA-labeled TCR probe fluorescence, biochemical; in the data active = inhibition above about 19%;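 note: recombinant mutant TCR 2C K166C tagged with TAMRA read by polarization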
UHRF1 MBD2 ctr: UHRF1 methyl-DNA binding inhibition. Q96T88. UHRF1 binding to methylated oligo, TR-FRET. inhibition, % at 4.4 µM. actives 0.75% (n = 370,000). AID 687016; in the data active = inhibition above about 21%;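 note: UHRF1 SRA domain binding a hemimethylated CpG hairpin DNA probe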
ASAP1 inh: blocks human ASAP1-stimulated Arf1 GTP hydrolysis. Q9ULH1. GDP FP detection. inhibition, % at 16.5 µM. actives 0.19% (n = 360,000). AID 624377; in the data active = inhibition above about 25%
LEDGF integ inh: blocks HIV-1 LEDGF/p75-dependent DNA integration; TR-FRET IN-LEDGF/p75 DNA integration, Eu/Cy5; inhibition, % at 3.7 µM; actives 0.64% (n = 370,000);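 active = inhibition above the screen-wide mean plus 3 SD, cut at about 13% in these data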;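 note: signal is the Cy5 over europium emission ratio at 671 and 618 nm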
Hits are given with their value; n = inactive; x = not tested or not shown. In the library only some 2% were active in any assay of this set; here they are far more common.

SMILES	MBD2 inh	ARFGAP1 inh	TCR-CD3 inh	UHRF1 MBD2 ctr	ASAP1 inh	LEDGF integ inh
COc1ccccc1NC(=S)NNC(=O)c1ccccc1	n	n	n	n	n	n
CC1=C(C(=O)N2CCOCC2)CC(CC(=O)NCc2cccc3ccccc23)C(=O)N1CCCN1CCCC1=O (configuration not stated)	n	n	n	n	n	n
Cc1cc(CN2CCCC(CO)(Cc3cccc(Cl)c3)C2)n[nH]1 (configuration not stated)	n	n	n	23.6	n	n
Cc1cc(=O)oc2cc(OCC(=O)NCCc3c[nH]c4ccc(F)cc34)ccc12	n	n	n	n	n	n
Cc1c(C(=O)Nc2ccc(Cl)cc2)c2ccccn2c1CCc1ccncc1	n	n	n	24	n	n
CCOc1ccc(NC(=O)N2CCC(C(=O)c3ccc(F)cc3)CC2)cc1	n	n	n	21	n	n
CC(C)COC(=O)c1ccccc1OC(=O)c1ccncc1	n	n	n	25.4	n	n
CCN(C[C@H]1N[C@@](C)(C(=O)OC)[C@H]2C(=O)N(C)C(=O)[C@@H]12)S(=O)(=O)c1ccc(C(F)(F)F)cc1	n	n	n	22	n	n
O=C(CN1CCCCC1)Nc1c2c(nc3ccccc13)N(c1ccccc1)CC2	n	n	n	n	n	14
O=C(Nc1ccccc1)Nc1sccc1-c1nc2ccccc2s1	n	n	n	n	n	n
[O-]/C(=C(\C(=S)Nc1cccc2ccccc12)[n+]1ccccc1)c1ccc(OC(F)F)cc1	n	n	n	29	n	n
O=C1Cc2ccccc2C(=O)N1c1ccc(F)cc1Cl	n	n	n	37	n	n
COc1ccc(Cn2ccc3ccc(-c4ccc5ccn(C(=O)c6cccc(OC)c6)c5c4)cc32)cc1	n	x	x	n	x	n
Cc1ccc(-c2nc3ccc([N+](=O)[O-])cc3[nH]2)cc1	n	n	n	n	n	n
O=C(Nc1ccc2cn[nH]c2c1)c1c(Cl)cccc1Cl	n	n	n	22	n	n
CCCSc1ccc([C@H]2N[C@@](C)(C(=O)OC)[C@H]3C(=O)N(CC)C(=O)[C@@H]23)cc1	n	n	n	n	n	n
COC(=O)c1ccccc1NC(=O)CSc1nnnn1CC(=O)O	n	n	n	n	n	n
COc1ccc(CN(C)C(=O)C2CCCN(c3nc4ccccc4o3)C2)cc1 (configuration not stated)	n	x	x	n	x	n
COc1cccc(CCC(=O)N2CCC(n3nccc3NC(=O)CC(C)C)CC2)c1	n	n	n	n	n	n
CCOc1ccccc1NC(=O)COC(=O)C1CC1	n	n	n	23	n	n
COc1ccc(C(CC(=O)N2CCCC2)C(C)C)cc1 (configuration not stated)	n	n	n	n	n	n
CCOc1ccc(S(=O)(=O)N2CCC(C(=O)OC(C)C(=O)N(C)C3CCCCC3)CC2)cc1 (configuration not stated)	n	n	n	n	n	n
C=C1C2(C(=O)NCc3ccco3)CCC(C2)C1(C)C (configuration not stated)	n	n	n	22	n	n
Nc1c(C(=O)Nc2ccccc2F)sc2nc(-c3ccco3)ccc12	n	n	n	n	n	n
COc1cc2nc(CC(C)C)n(NC(=O)c3ccccc3)c(=O)c2cc1OC	n	n	n	n	n	n
SMILES	MBD2 inh	ARFGAP1 inh	TCR-CD3 inh	UHRF1 MBD2 ctr	ASAP1 inh	LEDGF integ inh
COC(=O)[C@]1(C)N[C@H](CN(C)C(=O)c2ccc(F)cc2)[C@@H]2C(=O)N(Cc3ccccc3)C(=O)[C@@H]21	n	n	n	n	n	n
Fc1cccc(Cc2c(-c3ccccc3)nc3c4ccccc4ccn23)c1	n	n	n	21	n	n
O=C(Cc1ccccc1F)NC1CCCN(Cc2ccc(Cl)cc2)C1 (configuration not stated)	n	n	n	n	n	n
O=C(Nc1cccnc1)NC1CCCCC1	n	n	n	25	n	n
CCn1c(=O)n(CC)c2cc(N3CCCC3)c(NC(=O)c3ccccc3C)cc21	n	n	n	23	n	n
CCCCN1C(=O)C(CC(=O)NCc2cccc3ccccc23)CC(C(=O)N2CCOCC2)=C1C (configuration not stated)	n	n	n	22	n	n
CCCc1nc2c(=O)n(C)c(=O)nc-2n(C)n1	22	n	n	n	n	n
Cn1c(SCC(=O)NCCNC(=O)CSc2nnc(C(F)(F)F)n2C)nnc1C(F)(F)F	n	n	n	n	n	n
OC(COC(c1ccccc1)c1ccccc1)CN1CCN(c2ccccn2)CC1 (configuration not stated)	n	n	n	23	n	n

Source: PubChem
